Reference: ChEMBL document CHEMBL3526118, “Combination of GSH trapping and time-dependent inhibition assays as a predictive method of drugs generating highly reactive metabolites” (Drug Metab Dispos, 2011)

Columns and labels:
CYP2D6 = CYP2D6 (Homo sapiens, UniProt P10635); test: in vitro
Liver microsome [1] = test: Covalent binding in human liver microsomes measured per mg of protein using radiolabelled compound at 10 uM after 1 hr incubation by liquid scintillation counting
Liver microsome [2] = test: Metabolic activation in human liver microsomes assessed as [3H]GSH adduct formation rate measured per mg of protein at 100 uM by [3H]GSH trapping assay
CYP1A2 = target: T1, CYP1A2 (Homo sapiens, UniProt P05177); test: in vitro
T1 sequence (P05177 whole entry): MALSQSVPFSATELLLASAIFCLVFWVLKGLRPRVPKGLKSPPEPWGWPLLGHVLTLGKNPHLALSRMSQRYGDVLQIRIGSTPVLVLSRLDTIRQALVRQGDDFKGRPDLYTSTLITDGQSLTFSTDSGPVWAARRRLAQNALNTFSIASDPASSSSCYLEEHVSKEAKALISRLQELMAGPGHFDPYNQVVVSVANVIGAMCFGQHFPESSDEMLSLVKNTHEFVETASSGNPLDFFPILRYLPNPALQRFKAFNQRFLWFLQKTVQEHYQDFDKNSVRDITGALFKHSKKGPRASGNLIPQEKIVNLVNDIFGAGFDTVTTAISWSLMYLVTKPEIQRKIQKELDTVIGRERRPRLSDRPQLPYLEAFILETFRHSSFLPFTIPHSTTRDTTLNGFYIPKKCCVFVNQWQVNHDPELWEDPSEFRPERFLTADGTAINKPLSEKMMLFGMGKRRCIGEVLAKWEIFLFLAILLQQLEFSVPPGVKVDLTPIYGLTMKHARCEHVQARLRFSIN

CYP2B6 = target: T2, CYP2B6 (Homo sapiens, UniProt P20813); test: in vitro
T2 sequence (P20813 whole entry): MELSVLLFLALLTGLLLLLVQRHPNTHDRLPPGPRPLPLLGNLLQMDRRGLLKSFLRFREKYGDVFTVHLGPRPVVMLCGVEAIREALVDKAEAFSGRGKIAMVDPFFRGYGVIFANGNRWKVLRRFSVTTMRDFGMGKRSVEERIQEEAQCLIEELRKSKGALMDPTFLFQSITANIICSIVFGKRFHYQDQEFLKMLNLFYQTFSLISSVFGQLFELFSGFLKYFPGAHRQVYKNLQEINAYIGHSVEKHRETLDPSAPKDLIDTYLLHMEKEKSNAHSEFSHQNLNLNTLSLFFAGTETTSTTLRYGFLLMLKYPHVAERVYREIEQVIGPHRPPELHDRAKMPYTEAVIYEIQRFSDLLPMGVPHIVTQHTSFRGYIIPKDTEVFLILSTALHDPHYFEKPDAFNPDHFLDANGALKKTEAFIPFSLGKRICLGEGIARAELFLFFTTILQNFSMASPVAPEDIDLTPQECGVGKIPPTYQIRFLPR

CYP2C9 = CYP2C9 (Homo sapiens, UniProt P11712); test: in vitro
Chain of CYP2C9 (P11712 whole entry): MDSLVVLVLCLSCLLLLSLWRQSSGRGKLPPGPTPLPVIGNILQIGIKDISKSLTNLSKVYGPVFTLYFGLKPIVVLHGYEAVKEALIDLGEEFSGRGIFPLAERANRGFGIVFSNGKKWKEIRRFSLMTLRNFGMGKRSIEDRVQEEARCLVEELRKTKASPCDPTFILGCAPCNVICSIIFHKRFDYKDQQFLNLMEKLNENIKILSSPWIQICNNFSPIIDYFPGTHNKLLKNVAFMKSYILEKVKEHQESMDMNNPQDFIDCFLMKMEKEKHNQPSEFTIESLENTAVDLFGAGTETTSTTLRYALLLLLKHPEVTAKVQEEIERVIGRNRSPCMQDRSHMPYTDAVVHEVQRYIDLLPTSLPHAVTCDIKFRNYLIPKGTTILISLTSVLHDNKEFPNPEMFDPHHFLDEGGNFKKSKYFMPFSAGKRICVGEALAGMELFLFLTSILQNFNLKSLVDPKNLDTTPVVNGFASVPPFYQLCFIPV

CYP2C19 = CYP2C19 (Homo sapiens, UniProt P33261); test: in vitro
Chain of CYP2C19 (P33261 whole entry): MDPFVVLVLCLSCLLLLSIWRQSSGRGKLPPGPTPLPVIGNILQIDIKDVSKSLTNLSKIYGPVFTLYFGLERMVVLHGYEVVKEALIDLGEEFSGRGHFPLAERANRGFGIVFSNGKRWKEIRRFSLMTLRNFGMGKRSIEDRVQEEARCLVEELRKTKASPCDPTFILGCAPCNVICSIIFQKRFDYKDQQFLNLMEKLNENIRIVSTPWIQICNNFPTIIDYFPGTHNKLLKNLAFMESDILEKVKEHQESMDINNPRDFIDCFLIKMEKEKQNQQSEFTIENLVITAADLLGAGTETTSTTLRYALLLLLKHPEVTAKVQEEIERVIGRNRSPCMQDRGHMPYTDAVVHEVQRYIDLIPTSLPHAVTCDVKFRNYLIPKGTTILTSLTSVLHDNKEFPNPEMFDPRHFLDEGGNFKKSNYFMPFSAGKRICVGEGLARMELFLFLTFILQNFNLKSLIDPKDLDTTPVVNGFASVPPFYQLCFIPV

CYP2C8 [3] = target: T3, CYP2C8 (Homo sapiens, UniProt P10632); test: in vitro
T3 sequence (P10632 whole entry): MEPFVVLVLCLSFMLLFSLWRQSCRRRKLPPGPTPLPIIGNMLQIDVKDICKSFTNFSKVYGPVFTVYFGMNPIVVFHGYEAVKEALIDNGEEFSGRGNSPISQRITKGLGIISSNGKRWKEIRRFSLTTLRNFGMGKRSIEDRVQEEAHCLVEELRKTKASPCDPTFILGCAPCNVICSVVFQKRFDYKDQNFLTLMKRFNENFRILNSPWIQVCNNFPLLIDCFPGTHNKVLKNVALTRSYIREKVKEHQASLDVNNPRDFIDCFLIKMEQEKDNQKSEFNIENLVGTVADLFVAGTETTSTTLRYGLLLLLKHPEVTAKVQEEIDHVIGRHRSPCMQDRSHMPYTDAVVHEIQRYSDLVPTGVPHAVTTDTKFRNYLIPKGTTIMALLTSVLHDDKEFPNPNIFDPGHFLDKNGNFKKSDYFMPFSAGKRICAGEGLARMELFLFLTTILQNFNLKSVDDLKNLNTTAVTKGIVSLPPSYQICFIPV

CYP3A4 [4] = target: T4, CYP3A4 (Homo sapiens, UniProt P08684); test: Time dependent inhibition of CYP3A4 (unknown origin) at 10 uM by LC/MS system; assay type: ADME
T4 sequence (P08684 whole entry): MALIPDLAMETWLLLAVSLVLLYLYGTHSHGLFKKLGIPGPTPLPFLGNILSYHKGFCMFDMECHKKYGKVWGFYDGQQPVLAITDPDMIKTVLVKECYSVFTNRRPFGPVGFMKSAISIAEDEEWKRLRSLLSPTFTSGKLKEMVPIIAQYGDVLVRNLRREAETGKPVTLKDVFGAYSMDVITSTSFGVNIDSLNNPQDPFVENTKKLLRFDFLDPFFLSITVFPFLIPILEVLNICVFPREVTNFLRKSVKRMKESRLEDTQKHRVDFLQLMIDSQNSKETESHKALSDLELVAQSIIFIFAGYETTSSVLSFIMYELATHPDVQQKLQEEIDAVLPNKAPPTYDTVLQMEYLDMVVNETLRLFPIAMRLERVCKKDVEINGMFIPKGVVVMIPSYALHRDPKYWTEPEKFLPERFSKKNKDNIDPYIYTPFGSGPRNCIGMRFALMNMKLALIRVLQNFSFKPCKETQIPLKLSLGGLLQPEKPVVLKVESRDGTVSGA
Summary of the method: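 CYP3A4: human liver microsomes at 0.5 mg/mL in preincubation, 0.1 M sodium phosphate, NADPH-generating system, 0 or 30 min. Ten-fold dilution into incubation with 2.5 μM midazolam (final), 10 min. Each value is relative to the matched control without inhibitor. % enzyme inactivation = 100 × [1 − %control(30 min)/%control(0 min)]; 10% threshold.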

[5] = Intrinsic clearance for reactive metabolites formation per mg of protein based on cytochrome P450 (unknown origin) inactivation rate by TDI assay; conditions: human
CYP3A4 [6] = target: T4, CYP3A4; test: in vitro
Liver microsome [7] = conditions: human, microsomes, 100 µM
[8] = Intrinsic clearance for reactive metabolites formation assessed as summation of [3H]GSH adduct formation rate-based reactive metabolites formation and cytochrome P450 (unknown origin) inactivation rate-based reactive metabolites formation; conditions: human
CYP2C8 [9] = target: T3, CYP2C8; test: Time dependent inhibition of CYP2C8 (unknown origin) at 10 uM by LC/MS system; assay type: ADME
Summary of the method: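 CYP2C8 in human liver microsomes (1.0 mg/mL in preincubation), 0.1 M sodium phosphate, NADPH-generating system. Preincubation 0 or 30 min, then ten-fold dilution into incubation with 10 μM paclitaxel (final) for 10 min.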

Chain of CYP2D6 (P10635 whole entry): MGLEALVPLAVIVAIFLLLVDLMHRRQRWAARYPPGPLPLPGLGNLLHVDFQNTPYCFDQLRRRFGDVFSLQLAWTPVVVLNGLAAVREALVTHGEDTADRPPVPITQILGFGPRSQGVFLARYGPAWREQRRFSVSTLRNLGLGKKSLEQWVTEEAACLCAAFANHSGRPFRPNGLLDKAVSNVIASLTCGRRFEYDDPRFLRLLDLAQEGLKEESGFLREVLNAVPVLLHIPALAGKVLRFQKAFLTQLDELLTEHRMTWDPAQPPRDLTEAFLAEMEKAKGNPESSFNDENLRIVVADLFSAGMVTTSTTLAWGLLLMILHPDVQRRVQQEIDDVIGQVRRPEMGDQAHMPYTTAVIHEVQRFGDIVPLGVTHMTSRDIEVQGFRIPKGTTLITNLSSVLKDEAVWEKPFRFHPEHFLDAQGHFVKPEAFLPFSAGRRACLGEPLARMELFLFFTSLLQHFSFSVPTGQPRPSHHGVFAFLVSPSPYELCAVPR

Structure (SMILES)	inhibition at 100 µM (CYP2D6) [%]	PB (Liver microsome [1]) [pmol]	Drug metabolism (Liver microsome [2])	inhibition at 100 µM (CYP1A2) [%]	inhibition at 100 µM (CYP2B6) [%]	inhibition at 100 µM (CYP2C9) [%]	inhibition at 100 µM (CYP2C19; microsomes) [%]	inhibition at 100 µM (CYP2C8 [3]) [%]	inhibition at 10 µM (CYP3A4 [4]) [%]	clearance [5] [µL/min/mg]	inhibition at 100 µM (CYP3A4 [6]) [%]	inhibition at 100 µM (CYP2C19; human liver microsomes) [%]	CLH (Liver microsome [7]) [µL/min/mg]	clearance [8] [µL/min/mg]	inhibition at 10 µM (CYP2C8 [9]) [%]
NC(=O)N1c2ccccc2C=Cc2ccccc21 [CARBAMAZEPINE]	< 10	3.3	metabolite_not_detected	< 10	< 10	< 10	< 10	< 10	< 10						
Cc1cc2c(s1)Nc1ccccc1N=C2N1CCN(C)CC1 [OLANZAPINE]	63	138.9	11.3 pmol/min	< 10	< 10	< 10		< 10		0.006	< 10	< 10	0.113	0.119	
Nc1c2c(nc3ccccc13)CCCC2 [TACRINE]	24	137	metabolite_not_detected	28	< 10	< 10	< 10	< 10		0.007	< 10			0.007	
CC/C(=C(\c1ccccc1)c1ccc(OCCN(C)C)cc1)c1ccccc1 [TAMOXIFEN]		11.5	metabolite_not_detected	< 10	< 10		< 10				< 10				< 10
Cc1ccnc2c1NC(=O)c1cccnc1N2C1CC1 [NEVIRAPINE]	< 10	19.1	1.2 pmol/min	< 10	< 10	< 10		< 10		0.001	< 10	12	0.012	0.013	
O=C1NC(=O)C(c2ccccc2)(c2ccccc2)N1 [PHENYTOIN]	< 10	4.4	1.2 pmol/min	< 10	< 10	< 10	< 10	< 10			< 10		0.012	0.012	
CC(C)C(=O)Nc1ccc([N+](=O)[O-])c(C(F)(F)F)c1 [FLUTAMIDE]	< 10	178	2 pmol/min	< 10	< 10	< 10		< 10			< 10	< 10	0.02	0.02	
COc1ccc2c(c1)c(CC(=O)O)c(C)n2C(=O)c1ccc(Cl)cc1 [INDOMETHACIN]	< 10	14.7	metabolite_not_detected	< 10	< 10	< 10		14		0.001	< 10	< 10		0.001	
